Assay [1] has as its target Tyrosine-protein kinase CSK (Homo sapiens) (UniProt P41240). The experiment in a line: Inhibition of CSK (unknown origin) at 1 uM incubated for 30 mins in presence of [gamma-33P]ATP by multidrop micro reagent based assay relative to control.
Assay [2] addresses Leucine-rich repeat serine/threonine-protein kinase 2 (Homo sapiens, UniProt Q5S007). The experiment in a line: Inhibition of LRRK2 in human Flp-In-T-REx-293 cells assessed as inhibition of ERM phosphorylation at 10 uM incubated for 1 hr in presence of LRRKtide by immunoblot analysis. The class given is cell-based. An outline of the steps: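 Flp-in T-REx cells carrying GFP-tagged G14V-Rho were left uninduced or induced with 1 μg/ml doxycycline. At 7 h, compound at 10 μM was added for 1 h. Cells were lysed in SDS lysis buffer, run on 4–12% gels and immunoblotted with pan-phospho-ERM antibody (1 μg/ml in milk/TBST containing 10 μg/ml LRRKtide).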
(In general: In western blotting, separated proteins are transferred to a membrane and probed.)

In assay [3] the target is Mitogen-activated protein kinase 3 (Homo sapiens) (UniProt P27361). The experiment in a line: Inhibition of ERK1 (unknown origin) at 1 uM incubated for 30 mins in presence of [gamma-33P]ATP by multidrop micro reagent based assay relative to control; values are per cent of control.
Assay [4] has as its target Serine/threonine-protein kinase Chk2 (Homo sapiens) (UniProt O96017). As to the kind of experiment: Inhibition of CHK2 (unknown origin) at 1 uM incubated for 30 mins in presence of [gamma-33P]ATP by multidrop micro reagent based assay relative to control; values are per cent of control.
Assay [5] concerns the target Maternal embryonic leucine zipper kinase (Homo sapiens) (UniProt Q14680). As to the kind of experiment: Inhibition of MELK (unknown origin) at 1 uM incubated for 30 mins in presence of [gamma-33P]ATP by multidrop micro reagent based assay relative to control; values are per cent of control.
For assay [6], the target named is Serine/threonine-protein kinase Nek6 (Homo sapiens) (UniProt Q9HC98). As to the kind of experiment: Inhibition of NEK6 (unknown origin) at 1 uM incubated for 30 mins in presence of [gamma-33P]ATP by multidrop micro reagent based assay relative to control; values are per cent of control.
Assay [7] addresses T1, Serine/threonine-protein kinase TBK1 (Homo sapiens) (UniProt Q9UHD2).
T1 sequence (whole entry): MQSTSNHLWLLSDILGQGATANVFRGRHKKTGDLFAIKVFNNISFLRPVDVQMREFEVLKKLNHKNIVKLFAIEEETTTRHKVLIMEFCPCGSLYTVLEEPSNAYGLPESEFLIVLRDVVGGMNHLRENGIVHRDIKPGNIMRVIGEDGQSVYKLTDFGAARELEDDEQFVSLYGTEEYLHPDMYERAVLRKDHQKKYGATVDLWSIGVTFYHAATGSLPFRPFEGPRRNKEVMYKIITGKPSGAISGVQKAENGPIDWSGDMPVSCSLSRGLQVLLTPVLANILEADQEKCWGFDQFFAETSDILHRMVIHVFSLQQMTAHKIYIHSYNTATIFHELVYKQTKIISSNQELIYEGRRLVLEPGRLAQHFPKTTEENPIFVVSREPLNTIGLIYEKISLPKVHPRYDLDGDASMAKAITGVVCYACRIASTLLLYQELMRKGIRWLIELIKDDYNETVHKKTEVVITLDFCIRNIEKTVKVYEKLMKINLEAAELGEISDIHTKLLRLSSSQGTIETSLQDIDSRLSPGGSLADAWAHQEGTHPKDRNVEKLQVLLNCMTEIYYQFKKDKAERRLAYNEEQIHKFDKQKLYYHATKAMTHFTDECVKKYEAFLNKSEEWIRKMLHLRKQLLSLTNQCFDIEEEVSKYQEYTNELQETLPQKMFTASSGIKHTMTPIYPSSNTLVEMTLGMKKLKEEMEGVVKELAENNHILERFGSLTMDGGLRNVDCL
As to the kind of experiment: Inhibition of TBK1 (unknown origin) at 1 uM incubated for 30 mins in presence of [gamma-33P]ATP by multidrop micro reagent based assay relative to control; values are per cent of control.

In assay [8] the target is Insulin-like growth factor 1 receptor (Homo sapiens) (UniProt P08069). As to the kind of experiment: Inhibition of IGF-1R (unknown origin) at 1 uM incubated for 30 mins in presence of [gamma-33P]ATP by multidrop micro reagent based assay relative to control; values are per cent of control.
Assay [9] has as its target T2, Inhibitor of nuclear factor kappa-B kinase subunit beta (Homo sapiens) (UniProt O14920).
T2 sequence (whole entry): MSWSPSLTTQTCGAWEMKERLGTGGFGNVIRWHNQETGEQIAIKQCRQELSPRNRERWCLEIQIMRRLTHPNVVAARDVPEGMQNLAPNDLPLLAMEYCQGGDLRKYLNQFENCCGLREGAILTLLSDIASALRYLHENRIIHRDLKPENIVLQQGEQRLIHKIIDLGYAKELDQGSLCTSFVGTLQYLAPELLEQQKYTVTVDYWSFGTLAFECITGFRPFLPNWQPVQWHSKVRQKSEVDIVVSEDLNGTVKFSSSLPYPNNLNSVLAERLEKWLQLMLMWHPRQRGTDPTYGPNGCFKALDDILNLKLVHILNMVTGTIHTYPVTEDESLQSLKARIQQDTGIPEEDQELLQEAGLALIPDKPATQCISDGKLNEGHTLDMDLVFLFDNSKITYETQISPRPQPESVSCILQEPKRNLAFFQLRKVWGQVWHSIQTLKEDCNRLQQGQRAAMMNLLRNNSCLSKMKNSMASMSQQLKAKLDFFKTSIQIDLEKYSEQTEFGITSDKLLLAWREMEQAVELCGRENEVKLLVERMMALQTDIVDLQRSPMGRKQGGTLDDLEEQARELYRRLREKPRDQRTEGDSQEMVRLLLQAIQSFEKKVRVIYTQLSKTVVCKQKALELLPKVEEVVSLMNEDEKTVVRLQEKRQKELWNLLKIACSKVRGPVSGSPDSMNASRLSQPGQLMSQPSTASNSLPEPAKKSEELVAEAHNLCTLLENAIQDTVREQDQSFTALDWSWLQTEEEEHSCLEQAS
As to the kind of experiment: Inhibition of IKKbeta (unknown origin) at 1 uM incubated for 30 mins in presence of [gamma-33P]ATP by multidrop micro reagent based assay relative to control; values are per cent of control.

In assay [10] the target is Mitogen-activated protein kinase 11 (Homo sapiens) (UniProt Q15759). The experiment in a line: Inhibition of p38beta MAPK (unknown origin) at 1 uM incubated for 30 mins in presence of [gamma-33P]ATP by multidrop micro reagent based assay relative to control; values are per cent of control.

Activity calls are given as the source filed them. The calls are words filed in the database; no cut-off is given here.

Sequence of Leucine-rich repeat serine/threonine-protein kinase 2 (Q5S007 whole entry): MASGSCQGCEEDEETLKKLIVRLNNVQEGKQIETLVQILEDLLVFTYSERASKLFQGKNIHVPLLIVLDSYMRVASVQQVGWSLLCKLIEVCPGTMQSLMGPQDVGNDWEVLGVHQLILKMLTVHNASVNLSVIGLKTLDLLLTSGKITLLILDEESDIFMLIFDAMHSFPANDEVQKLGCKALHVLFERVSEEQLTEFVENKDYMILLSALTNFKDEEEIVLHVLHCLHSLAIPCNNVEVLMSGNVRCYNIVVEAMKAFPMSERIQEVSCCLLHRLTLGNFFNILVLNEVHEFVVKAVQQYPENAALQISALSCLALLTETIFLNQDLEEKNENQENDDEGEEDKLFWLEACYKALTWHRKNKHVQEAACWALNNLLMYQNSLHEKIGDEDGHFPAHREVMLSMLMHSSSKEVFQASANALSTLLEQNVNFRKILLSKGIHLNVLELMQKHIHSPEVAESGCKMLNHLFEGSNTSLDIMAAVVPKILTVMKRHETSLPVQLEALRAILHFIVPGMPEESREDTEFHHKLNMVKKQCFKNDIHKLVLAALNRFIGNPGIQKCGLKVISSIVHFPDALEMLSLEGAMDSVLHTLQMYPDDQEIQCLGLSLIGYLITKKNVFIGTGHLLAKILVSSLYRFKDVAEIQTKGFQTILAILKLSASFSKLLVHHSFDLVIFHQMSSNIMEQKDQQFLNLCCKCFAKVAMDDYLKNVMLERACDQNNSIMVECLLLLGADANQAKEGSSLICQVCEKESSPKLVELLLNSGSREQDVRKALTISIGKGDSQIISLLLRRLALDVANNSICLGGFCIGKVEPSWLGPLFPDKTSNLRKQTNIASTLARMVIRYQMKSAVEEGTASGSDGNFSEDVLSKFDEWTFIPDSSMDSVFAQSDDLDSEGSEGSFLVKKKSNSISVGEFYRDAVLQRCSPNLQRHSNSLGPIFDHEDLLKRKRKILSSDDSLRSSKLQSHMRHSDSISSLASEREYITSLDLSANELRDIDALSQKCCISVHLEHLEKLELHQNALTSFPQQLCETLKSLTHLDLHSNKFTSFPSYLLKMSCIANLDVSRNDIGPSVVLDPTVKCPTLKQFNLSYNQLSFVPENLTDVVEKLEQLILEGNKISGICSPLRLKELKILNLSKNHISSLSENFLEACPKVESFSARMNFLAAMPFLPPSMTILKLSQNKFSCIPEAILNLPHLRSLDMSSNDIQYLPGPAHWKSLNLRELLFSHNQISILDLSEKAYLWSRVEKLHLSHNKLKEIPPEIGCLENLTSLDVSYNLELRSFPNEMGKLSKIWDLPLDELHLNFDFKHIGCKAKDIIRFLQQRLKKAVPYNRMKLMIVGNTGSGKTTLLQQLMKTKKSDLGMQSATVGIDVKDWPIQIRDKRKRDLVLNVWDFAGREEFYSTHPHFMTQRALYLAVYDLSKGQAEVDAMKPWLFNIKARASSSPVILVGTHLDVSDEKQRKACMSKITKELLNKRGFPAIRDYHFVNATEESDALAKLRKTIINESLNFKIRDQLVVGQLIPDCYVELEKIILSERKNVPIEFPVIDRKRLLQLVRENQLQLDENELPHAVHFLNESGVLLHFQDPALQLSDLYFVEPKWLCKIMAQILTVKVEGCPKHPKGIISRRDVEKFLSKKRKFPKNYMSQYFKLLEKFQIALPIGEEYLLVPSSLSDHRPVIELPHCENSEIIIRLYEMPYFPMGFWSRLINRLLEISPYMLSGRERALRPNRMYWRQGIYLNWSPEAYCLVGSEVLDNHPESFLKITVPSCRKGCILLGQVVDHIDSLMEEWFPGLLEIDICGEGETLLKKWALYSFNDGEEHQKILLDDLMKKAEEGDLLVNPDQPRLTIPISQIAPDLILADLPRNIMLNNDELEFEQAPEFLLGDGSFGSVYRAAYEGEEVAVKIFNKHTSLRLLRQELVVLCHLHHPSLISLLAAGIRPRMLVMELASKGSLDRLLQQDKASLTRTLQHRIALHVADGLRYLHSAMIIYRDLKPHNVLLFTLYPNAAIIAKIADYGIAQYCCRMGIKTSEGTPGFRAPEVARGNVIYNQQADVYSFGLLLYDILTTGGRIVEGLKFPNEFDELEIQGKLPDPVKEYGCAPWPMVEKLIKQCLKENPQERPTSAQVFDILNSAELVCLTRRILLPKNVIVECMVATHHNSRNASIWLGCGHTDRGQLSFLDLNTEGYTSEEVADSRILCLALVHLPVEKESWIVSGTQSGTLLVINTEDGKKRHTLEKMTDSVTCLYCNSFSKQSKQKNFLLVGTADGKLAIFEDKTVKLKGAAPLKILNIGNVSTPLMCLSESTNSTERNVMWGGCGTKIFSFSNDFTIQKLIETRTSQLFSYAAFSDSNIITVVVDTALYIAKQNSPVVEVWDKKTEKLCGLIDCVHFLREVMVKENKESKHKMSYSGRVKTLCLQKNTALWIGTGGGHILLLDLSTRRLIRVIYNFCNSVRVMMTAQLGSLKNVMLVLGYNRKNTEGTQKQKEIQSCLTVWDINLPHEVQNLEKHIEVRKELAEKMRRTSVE
Sequence of Insulin-like growth factor 1 receptor (Homo sapiens) (P08069 31-736 limits assumed): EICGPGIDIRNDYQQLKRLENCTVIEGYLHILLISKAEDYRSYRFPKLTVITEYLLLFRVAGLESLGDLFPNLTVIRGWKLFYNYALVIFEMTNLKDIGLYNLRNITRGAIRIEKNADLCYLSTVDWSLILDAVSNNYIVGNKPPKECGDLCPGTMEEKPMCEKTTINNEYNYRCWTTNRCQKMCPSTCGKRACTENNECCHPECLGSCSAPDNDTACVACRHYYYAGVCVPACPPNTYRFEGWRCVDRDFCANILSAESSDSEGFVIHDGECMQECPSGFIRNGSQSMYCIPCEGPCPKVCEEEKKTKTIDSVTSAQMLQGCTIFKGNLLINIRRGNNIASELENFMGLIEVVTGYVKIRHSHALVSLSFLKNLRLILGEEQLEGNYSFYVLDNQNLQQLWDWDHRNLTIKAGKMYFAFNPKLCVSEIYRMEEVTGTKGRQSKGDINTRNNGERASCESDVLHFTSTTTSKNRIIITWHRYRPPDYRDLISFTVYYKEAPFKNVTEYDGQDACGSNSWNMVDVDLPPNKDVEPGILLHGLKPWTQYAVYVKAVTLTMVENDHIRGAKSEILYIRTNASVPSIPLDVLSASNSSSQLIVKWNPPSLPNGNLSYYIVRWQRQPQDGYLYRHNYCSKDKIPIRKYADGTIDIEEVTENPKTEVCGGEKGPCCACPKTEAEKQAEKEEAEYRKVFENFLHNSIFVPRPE
Sequence of Insulin-like growth factor 1 receptor (Homo sapiens) (P08069 741-1367 limits assumed): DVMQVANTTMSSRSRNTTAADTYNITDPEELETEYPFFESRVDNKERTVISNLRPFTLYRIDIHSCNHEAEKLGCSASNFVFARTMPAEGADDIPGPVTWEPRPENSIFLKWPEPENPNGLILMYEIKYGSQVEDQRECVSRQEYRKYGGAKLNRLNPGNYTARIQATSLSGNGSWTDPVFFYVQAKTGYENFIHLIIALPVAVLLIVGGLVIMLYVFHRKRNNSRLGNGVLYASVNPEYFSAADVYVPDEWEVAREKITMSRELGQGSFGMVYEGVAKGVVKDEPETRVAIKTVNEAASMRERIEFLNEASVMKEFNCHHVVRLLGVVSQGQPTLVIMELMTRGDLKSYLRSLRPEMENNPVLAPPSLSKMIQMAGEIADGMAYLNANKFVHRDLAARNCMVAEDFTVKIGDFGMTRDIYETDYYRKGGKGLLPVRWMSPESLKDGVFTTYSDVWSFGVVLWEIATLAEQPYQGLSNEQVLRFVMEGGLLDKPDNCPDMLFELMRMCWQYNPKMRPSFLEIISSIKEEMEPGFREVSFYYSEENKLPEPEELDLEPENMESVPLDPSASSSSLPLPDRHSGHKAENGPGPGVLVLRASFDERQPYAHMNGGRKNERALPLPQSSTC
Sequence of Maternal embryonic leucine zipper kinase (Homo sapiens) (Q14680 whole entry, looked up): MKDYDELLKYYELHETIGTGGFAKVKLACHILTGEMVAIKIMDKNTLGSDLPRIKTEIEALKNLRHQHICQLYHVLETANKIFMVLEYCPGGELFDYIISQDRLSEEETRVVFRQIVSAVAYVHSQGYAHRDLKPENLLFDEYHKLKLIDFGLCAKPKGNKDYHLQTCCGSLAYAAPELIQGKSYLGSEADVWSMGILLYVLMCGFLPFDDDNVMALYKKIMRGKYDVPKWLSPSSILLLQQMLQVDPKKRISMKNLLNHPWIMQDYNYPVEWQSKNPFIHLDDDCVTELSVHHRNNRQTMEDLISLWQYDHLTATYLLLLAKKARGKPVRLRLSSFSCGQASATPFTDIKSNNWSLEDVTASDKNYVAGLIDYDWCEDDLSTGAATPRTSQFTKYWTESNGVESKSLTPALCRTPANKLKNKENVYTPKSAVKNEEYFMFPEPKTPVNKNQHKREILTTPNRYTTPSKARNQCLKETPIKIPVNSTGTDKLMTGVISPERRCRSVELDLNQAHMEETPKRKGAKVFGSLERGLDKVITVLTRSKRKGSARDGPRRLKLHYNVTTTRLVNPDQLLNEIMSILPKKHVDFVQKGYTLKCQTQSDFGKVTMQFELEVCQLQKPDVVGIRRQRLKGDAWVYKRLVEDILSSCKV
Sequence of Tyrosine-protein kinase CSK (Homo sapiens) (P41240 2-450 limits assumed): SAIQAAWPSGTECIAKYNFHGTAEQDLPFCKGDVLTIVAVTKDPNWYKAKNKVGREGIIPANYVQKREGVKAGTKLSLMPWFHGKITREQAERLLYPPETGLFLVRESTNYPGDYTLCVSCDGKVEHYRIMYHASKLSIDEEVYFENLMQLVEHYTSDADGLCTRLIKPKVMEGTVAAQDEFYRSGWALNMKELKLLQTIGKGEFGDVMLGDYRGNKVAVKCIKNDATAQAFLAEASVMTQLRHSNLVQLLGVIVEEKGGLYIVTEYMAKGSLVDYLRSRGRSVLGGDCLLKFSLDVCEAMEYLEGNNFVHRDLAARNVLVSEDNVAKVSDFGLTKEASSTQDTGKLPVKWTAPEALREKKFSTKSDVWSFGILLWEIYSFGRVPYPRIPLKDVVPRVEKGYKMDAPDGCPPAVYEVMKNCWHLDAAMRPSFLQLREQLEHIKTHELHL

For orientation: inhibition means the drop in the measured response relative to a control, in per cent. On to `CC1=C(C(=O)Nc2cc3cn[nH]c3cc2F)C(c2ccc(C(F)(F)F)cc2)CC(=O)N1` (centres undefined), for which the inhibition in [1] came out at 106%. The inhibition result in assay [2] was “inactive”. In addition, the residual activity in [3] is 90%; in assay [4], 102%; in [5], 83%; in assay [6], 87%; in assay [7] it was 101%; in assay [8], 97%. The residual activity in assay [9] and in [10] was 97% in each case.
In the case of `Cc1cncc2cccc(S(=O)(=O)N3CCCNC[C@@H]3C)c12`, the inhibition in assay [1] was 101%. The inhibition result in [2] was “inactive”. Moreover, the residual activity in [3] stood at 105%; in assay [4] it was 44%; in [5], 70%; in assay [6], 99%; in assay [7], 98%; in [8], 113%. In addition, the residual activity in assay [9] is 100%; in assay [10] it was 107%.
As to `C[C@@H](N)[C@H]1CC[C@H](C(=O)Nc2ccncc2)CC1`, in [2], the inhibition result is “inactive”.
As for `CCn1c(-c2nonc2N)nc2cnc(Oc3cccc(NC(=O)c4ccc(OCCN5CCOCC5)cc4)c3)cc21` [GSK-269962A], the inhibition in [1] amounted to 98%. The inhibition result in [2] is “inactive”. The residual activity was determined as 106% in assay [3]; 44% in assay [5]; 82% in [6]; 77% in assay [7]; 104% in assay [8]; 83% in assay [9]. Also, in assay [10], the residual activity came out at 113%.
With `CCN(CC)CCNC(=O)c1c(C)[nH]c(/C=C2\C(=O)Nc3ccc(F)cc32)c1C`, the inhibition result in [2] is “inactive”. In addition, the values for the residual activity in [4], in [5] and in assay [7] were 5%, 17% and 54%, respectively.

For the origin of these results see ChEMBL document CHEMBL5705888, “Substrate specificity and inhibitors of LRRK2, a protein kinase mutated in Parkinson's disease” (Biochem J, 2009).
